# Compound activity as filed in PubChem BioAssay.
# A selection: hits, their analogues and other compounds. The true share with any hit is near 6.4%.
# Jurkat viability: cytotoxic compounds reducing Jurkat cell viability | Jurkat E6.1 viability, ATP luminescence, 48 h | inhibition, % at 4 µM | actives 1.2% (n = 56,000) | AID 463;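 active = inhibition above the mean inhibition of all tested compounds plus 3 SD, cut at about 28% in these data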
# Ecoli tolC: blocks growth of E. coli BW25113 tolC mutant. OD615. growth inhibition, % at 10 µM (by protocol). actives 2.2% (n = 65,000);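 active = growth inhibition at or above a cutoff equal to the mean over every tested compound plus 3 SD, cut at about 60% in these data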;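 note: growth measured after 20 h incubation at 37 °C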
#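 test system = E. coli BW25113 ΔtolC::kan bacteria | medium = LB with kanamycin 50 µg/mL | signal = OD at 615 nm | schedule = 37 °C, 20 h exposure | evaluation = % inhibition of E. coli growth | compound dosing = one dose of 10 µM final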
# H69AR growth 86K: growth inhibitors of human H69AR lung tumor cells; H69AR lung tumor viability, ATP luminescence, 72 h; active compounds read low; actives 6% (n = 85,000); viability, % at 10 µM;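 active = viability at or below 40%; inactive = viability above 40%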;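 note: multidrug resistant small cell line overexpressing MRP-1 efflux transporter; 100% = mean luminescence of untreated control wells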
# Fibroblast inh: blocks proliferation of human lung fibroblasts. viability, % at 10 µM. AID 719. actives 1.1% (n = 85,000). LL 47 human lung fibroblast viability, ATP luminescence; active compounds read low;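 active = viability at or below 50% in the single dose screen; inactive = viability above 50%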;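 note: compound exposure lasted 72 h before the ATP readout; 100% = median luminescence of untreated cell-only wells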
#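 material = human LL 47 lung fibroblast cells | dosing = compounds added from tenfold dosing solution, 0.1% DMSO final | timing = overnight cell rest, 72 h compound treatment at 37 °C | measured by = CellTiter-Glo luminescence measuring cellular ATP | evaluation = % viability versus median cells-only luminescence | control set = cell-only wells, no compound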
# HUVEC prolif 384: blocks proliferation of human endothelial cells | HUVEC proliferation, CellTiter-Glo luminescence, 72 h; active compounds read low | viability, % at 10 µM (by protocol) | actives 1.1% (n = 86,000);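 active = viability at or below 30%; inactive = viability above 30%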;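 note: 100% = median luminescence of DMSO-only cell control wells on each plate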
# Ecoli WT expand: growth inhibitors of E. coli BW25113 wild type. actives 0.15% (n = 98,000). OD600 absorbance. growth inhibition, % at 100 µM;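 active = growth inhibition above about 50% at one test dose, limit read from the data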;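 note: growth measured after 20 h incubation at 37 °C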
# * marks the source's active call; other numbers are inactive results; . = no result shown.
SMILES,Jurkat viability,Ecoli tolC,H69AR growth 86K,Fibroblast inh,HUVEC prolif 384,Ecoli WT expand
CCOC(=O)c1c(C)oc2c1cc(O)c1ccccc12,0,-9,62,101,91,4
COc1cc(NS(=O)(=O)c2ccc(NC(=O)COc3ccccc3Cl)cc2)nc(OC)n1,0,71*,95,98,99,-8
O=C(COc1ccc(S(=O)(=O)N2CCOCC2)cc1)Nc1ccc(Cl)c(C(F)(F)F)c1,23,3,25*,59,52,-3
N#Cc1c(-c2ccco2)cc(-c2cccnc2)nc1N,0,16,47,95,89,2
Cn1c(-c2ccc3c(c2)OCO3)cnc1NC(=O)CCC(=O)NCCc1ccccc1,4,-8,93,104,111,-6
Cc1ccc(C)c(OCC(=O)Nc2nonc2NC(=O)COc2cc(C)ccc2C)c1,-9,0,19*,96,56,-11
Cc1ccc(C(C#N)c2ccc(C(=O)c3ccc(F)cc3)cc2)cc1 (centres undefined),.,.,96,104,17*,-17
CCc1cccc(NC(=O)c2ccc(NS(=O)(=O)c3c(C)noc3C)cc2)c1,-3,77*,.,.,.,14
Cc1ccc2c(C)ccc(O)c2n1,.,.,29*,89,17*,31
O=c1nc2ccccc2c2n1CC(CN1CCN(c3cccc(Cl)c3)CC1)N2 (centres undefined),.,.,.,.,.,-11
COC(=O)Nc1ccc(S(=O)(=O)Nc2cccc3ccccc23)cc1,.,.,35*,.,80,3
O=C(O)Cc1ccc2c(c1)N(S(=O)(=O)c1cccc(C(F)(F)F)c1)CC(C(=O)O)O2 (centres undefined),.,.,.,.,.,-4
c1ccc(N2CCN(c3ncnc4c3oc3ccccc34)CC2)cc1,4,94*,49,98,48,-15
O=C(Cc1ccccc1)N/N=C/c1ccc([N+](=O)[O-])s1,.,.,.,.,.,0
COc1cccc(-c2nc(CS(=O)(=O)CC(=O)NCCC(C)C)c(C)o2)c1,0,-10,.,.,.,2
CN(C)c1nc(N/N=C\c2ccc(Cl)c([N+](=O)[O-])c2)nc(Nc2ccc(F)cc2)n1,.,.,66,111,58,.
CCC(=O)Nc1cc2c(cc1C(=O)c1ccccc1)OCCO2,8,-3,.,.,.,2
O=c1n(Cc2ccc(Cl)cc2)c2sc3c(c2c2ncnn12)CCCC3,-10,75*,98,92,92,-3
O=C(NCCc1ccccc1)C1CCN(C(=O)NCc2ccccc2)CC1,.,.,94,98,94,.
COc1ccc(/C=N/n2cnnc2)cc1COc1ccccn1,11,-17,101,103,108,1
CCCn1c(N2CCN(CC(=O)NCc3cccs3)CC2)nc2ccccc21,0,-4,38*,99,102,8
NS(=O)(=O)c1ccc(CCNC(=O)Nc2ccc(Cl)c(Cl)c2)cc1,.,.,19*,109,68,-10
COc1cccc(NC(=O)CSc2nnc(-c3ccoc3C)n2-c2ccccc2)c1,.,.,91,101,92,-20
C=CCC(Nc1ccccc1)C12C=CC(O1)C(C(=O)OC)=C2C(=O)OC (centres undefined),.,.,1.0*,3.1*,45,.
Cc1ccc(C(C#N)c2ccc3c(C(F)(F)F)cc(C(F)(F)F)nc3n2)cc1 (centres undefined),.,.,24*,75,62,-15
SMILES,Jurkat viability,Ecoli tolC,H69AR growth 86K,Fibroblast inh,HUVEC prolif 384,Ecoli WT expand
Oc1ccc(CN2CCN(c3ccccc3)CC2)c2cccnc12,.,.,23*,26*,89,.
COc1ccccc1NC(=S)NC(=O)CCCOc1ccc(Cl)cc1Cl,.,.,.,.,.,-12
Cc1ccc(CNc2ccc(N3CCOCC3)cc2)s1,0,-5,100,101,101,-1
CCCCN(CC)Cc1ccc(CNC(=O)Nc2ccc(F)cc2)o1,.,.,102,82,85,3
Cc1ccc(C(=O)CCNc2ccc(F)c(Cl)c2)o1,83*,0,87,94,75,-1
COc1cc(NC(=O)c2cccs2)c(C(=O)OCC(=O)NC(=O)NCc2ccccc2)cc1OC,.,.,27*,100,74,2
O=C(Nc1nnc(C2CC2)o1)c1ccc(S(=O)(=O)N2CCCc3ccccc32)cc1,102*,100*,18*,71,62,6
CCOc1ccccc1-c1nn2c(Cc3ccccc3)nnc2s1,-3,99*,65,99,81,-9
COc1cccc2[nH]c3c(N4CCN(Cc5ccc6c(c5)OCO6)CC4)ncnc3c12,4,41,40*,97,61,0
CCn1cc([N+](=O)[O-])c(C(=O)N2N=C(c3ccc4ccccc4c3)CC2c2cc(Br)ccc2O)n1 (centres undefined),.,.,14*,88,10*,.
C=CCNc1nc(NCc2ccccc2)c(C#N)c2c1CN(C)CC2,.,15,29*,58,11*,14
Cc1nc(N2CCN(c3ccccc3)CC2)nc2c1C(=O)CCC2,2,91*,85,106,115,-1
O=[N+]([O-])c1c(NCCCO)cc(Sc2nc3ccccc3s2)c2nonc12,.,.,.,.,.,5
COc1ccc(C2C(C#N)C(C#N)N3CCCN23)cc1 (centres undefined),.,.,97,98,106,6
O=C(NCc1ccco1)c1cnn2c1NC(c1ccccc1)CC2C(F)(F)F (centres undefined),.,11,96,102,110,10
Cc1ccc(-c2noc(-c3cccs3)n2)cc1,-2,12,40*,86,87,3
O=C1C(=O)N(CCN2CCCCC2)c2ccccc21,.,.,103,105,95,.
CCN(c1ccccc1)c1cc(C)nc2nc(C)nn12,-2,6,72,105,97,-2
C=CCNC(=O)CSc1nc2cc(C(=O)OCC)ccc2n1CC,.,.,26*,91,80,-16
Cn1c(=O)c2c(SCc3ccccc3)nc(-c3ccco3)nc2n(C)c1=O,4,23,51,63,67,-2
COc1ccc(-c2nnc(SCC(=O)Nc3ncc(C)s3)n2-c2ccccc2)cc1OC,50*,7,17*,82,58,-21
COc1cccc(C(C(=O)NC2CCCC2)N(Cc2ccc(C)cc2)C(=O)c2ccco2)c1OC (centres undefined),.,.,76,90,112,.
COC(=O)c1ccc(/C(O)=C(\C#N)c2nc3ccccc3s2)cc1,1,65*,32*,94,50,-6
Cc1ccc(C(=O)N2CCOCC2)cc1S(=O)(=O)Nc1cccc(C)c1C,4,-7,81,98,95,-1
CCOC(=O)CC1Sc2ccccc2NC1=O (centres undefined),.,-10,78,98,89,7
Cc1nc(N2CCN(c3ccccc3)CC2)nc2c1C(=O)CC(C)C2 (centres undefined),-8,46,.,108,113,1
